Each molecule was assayed against T1, 5-hydroxytryptamine receptor 6 (Homo sapiens, UniProt P50406) (assay: pA2 against 5-Hydroxytryptamine 6 receptor).
T1 sequence (P50406 whole entry): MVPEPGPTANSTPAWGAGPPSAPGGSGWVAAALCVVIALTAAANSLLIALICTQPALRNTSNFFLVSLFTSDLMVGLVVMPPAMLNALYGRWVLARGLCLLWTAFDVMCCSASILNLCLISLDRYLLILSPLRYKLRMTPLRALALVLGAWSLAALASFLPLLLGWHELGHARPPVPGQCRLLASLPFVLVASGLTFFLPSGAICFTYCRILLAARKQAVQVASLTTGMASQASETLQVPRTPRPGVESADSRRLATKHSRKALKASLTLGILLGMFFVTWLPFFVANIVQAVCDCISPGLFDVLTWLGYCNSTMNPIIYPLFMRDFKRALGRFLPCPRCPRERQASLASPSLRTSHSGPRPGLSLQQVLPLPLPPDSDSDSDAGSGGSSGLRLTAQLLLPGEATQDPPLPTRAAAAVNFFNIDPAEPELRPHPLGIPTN
`O=S(=O)(c1ccccc1)c1ccc(N2CCNCC2)c2ccccc12` was tested, and the pA2 was 7.5.

These molecules were tested against T1, 5-hydroxytryptamine receptor 6 (assay: Binding affinity against 5 Hydroxy tryptamine 6 receptor).
Procedure, shortened: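 Human 5-HT6 cDNA transiently expressed in HEK-293 cells, switched to dialyzed-serum medium, harvested 75 h post-transfection, PBS-washed and frozen as pellets. Nonspecific binding defined with 10 µM clozapine. Ki values from triplicate determinations.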
`Nc1ccc(S(=O)(=O)c2ccc(N3CCNCC3)c3ccccc23)cc1` was tested, and the Ki was 0.0009 µM. `COc1ccccc1N1CCNCC1` was tested, and the Ki was 0.0012 µM. Work on `Brc1ccc(N2CCNCC2)c2ccccc12` yielded a Ki of 0.054 µM. For `c1ccc(-c2cc(N3CCNCC3)c3ccccc3c2)cc1`, the Ki was 0.0093 µM. For `Nc1ccc(S(=O)(=O)c2cc(Br)nc(N3CCNCC3)c2)cc1`, the Ki was ~0.0001 µM. `O=S(=O)(c1ccccc1)c1ccc(N2CCNCC2)c2ccccc12` showed a Ki of 0.0038 µM. Work on `c1ccc(Cc2ccc(N3CCNCC3)c3ccccc23)cc1` yielded a Ki of 0.035 µM. For `Nc1ccc(S(=O)(=O)c2cc(Br)nc(N3CCCC3)c2)cc1`, the Ki was ~0.001 µM. `O=C(c1ccccc1)c1ccc(N2CCNCC2)c2ccccc12` was tested, and the Ki was 0.057 µM. `Nc1ccc(S(=O)(=O)c2cccc3ccccc23)cc1` was tested, and the Ki was 0.034 µM. Molecule `O=S(=O)(c1ccc(NO)cc1)c1cccc2ccccc12` has a Ki of 0.063 µM. In the case of `CCc1cc(N2CCNCC2)c2ccccc2c1`, the Ki is reported as 0.021 µM. Molecule `c1ccc(-c2ccc(N3CCNCC3)c3ccccc23)cc1` has a Ki of 0.19 µM.

What follows are molecules tested against T1, 5-hydroxytryptamine receptor 6 (assay: Binding affinity against 5-hydroxy tryptamine 6 receptor).
Procedure, shortened: (§1)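 Human 5-HT6 cDNA transiently expressed in HEK-293 cells, switched to dialyzed-serum medium, harvested 75 h post-transfection, PBS-washed and frozen as pellets. [3H]LSD (1 nM final) displaced by unlabeled ligand (1–10,000 nM), 90 min at room temperature in 50 mM Tris-Cl, 10 mM MgCl2, 0.1 mM EDTA, pH 7.40. Nonspecific binding defined with 10 µM clozapine. Ki values from triplicate determinations.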
Work on `c1ccc2c(N3CCNCC3)cccc2c1` yielded a Ki of 0.12 µM.

These molecules were tested against T1, 5-hydroxytryptamine receptor 6 (assay: Binding affinity against 5-hydroxytryptamine 6 receptor).
Procedure, shortened: as §1
`c1ccc2c(N3CCNCC3)cccc2c1` gave a Ki of 0.1 µM.
